High-throughput results as filed in PubChem.
ABHD5 PLIN5 PPI – inhibitors of human ABHD5-perilipin-5 interaction. Q00G26+Q8WTS1. Split G. princeps luciferase complementation, luminescence, 4 h. inhibition, % at 4 µM. 360,000 tested, 0.78% active. AID 602281;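 active = inhibition above the mean inhibition across every tested compound plus 3 SD, cut at about 22% in these data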
UPR CHOP act – apoptotic UPR (CHOP) activation; AID 449763; activation, % at 10 µM; CHO-CHOP luciferase reporter, luminescence; percent of tunicamycin response over DMSO baseline; 330,000 tested, 0.34% active;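 active = at 10 µM dose, activation of 40% or more, normalized to positive control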
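System: CHO-CHOP luciferase reporter cell line | Buffer or medium: F12 medium containing 10% fetal bovine serum | Doses: One dose, 10 µM in 0.5% DMSO | Times: 6 h compound exposure at 37 °C after overnight seeding | Signal: Luciferase luminescence | Read-out: % activation vs tunicamycin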
Mdm2-MdmX inh – inhibitors of human Mdm2/MdmX interaction; O15151+Q00987; SaOS-2 split-luciferase Mdm2/MdmX complementation, luminescence; inhibition, % at 8 µM; 330,000 tested, 3% active;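 active = inhibition of at least 50% at 8 µM in the primary screen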
Target sequence (O15151 whole entry, looked up): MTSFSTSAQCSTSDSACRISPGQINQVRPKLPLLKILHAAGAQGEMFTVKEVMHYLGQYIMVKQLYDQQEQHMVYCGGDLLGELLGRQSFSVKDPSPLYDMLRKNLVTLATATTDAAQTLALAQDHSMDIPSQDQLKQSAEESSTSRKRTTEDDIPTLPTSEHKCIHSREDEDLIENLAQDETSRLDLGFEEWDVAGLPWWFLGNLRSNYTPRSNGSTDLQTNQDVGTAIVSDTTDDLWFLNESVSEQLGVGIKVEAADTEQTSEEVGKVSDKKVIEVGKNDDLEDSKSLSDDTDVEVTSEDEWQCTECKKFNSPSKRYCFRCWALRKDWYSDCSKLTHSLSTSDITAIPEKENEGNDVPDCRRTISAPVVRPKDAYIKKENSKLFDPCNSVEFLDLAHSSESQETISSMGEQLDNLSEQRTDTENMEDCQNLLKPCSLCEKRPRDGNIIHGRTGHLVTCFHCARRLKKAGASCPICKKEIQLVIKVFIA
Target sequence (Q00987 whole entry, looked up): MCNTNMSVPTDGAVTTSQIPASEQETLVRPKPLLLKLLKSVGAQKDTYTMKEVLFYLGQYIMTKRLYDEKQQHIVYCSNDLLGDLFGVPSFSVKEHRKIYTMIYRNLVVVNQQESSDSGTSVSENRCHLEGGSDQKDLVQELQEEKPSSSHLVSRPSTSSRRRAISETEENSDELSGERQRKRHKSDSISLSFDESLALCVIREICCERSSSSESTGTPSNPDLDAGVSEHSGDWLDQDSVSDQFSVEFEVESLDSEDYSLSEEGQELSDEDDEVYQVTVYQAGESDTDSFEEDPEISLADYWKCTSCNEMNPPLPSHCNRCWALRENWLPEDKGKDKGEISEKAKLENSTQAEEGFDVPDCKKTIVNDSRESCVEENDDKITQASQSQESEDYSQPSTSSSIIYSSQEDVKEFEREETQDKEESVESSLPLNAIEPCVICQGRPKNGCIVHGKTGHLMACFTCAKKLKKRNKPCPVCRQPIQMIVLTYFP
Exocytosis inh – blocks lytic granule exocytosis; inhibition, % at 10 µM; 360,000 tested, 0.66% active; AID 651702; TALL-104 LAMP-1 surface exposure, flow cytometry; cells stimulated with thapsigargin and PMA;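 active = inhibition above about 55%, limit read from the data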
XBP1 UPR activ – adaptive UPR (XBP1) activation. activation, % at 20 µM. 330,000 tested, 0.33% active. CHO-XBP1 luciferase reporter, IRE1-XBP1 UPR activation, luminescence; percent of tunicamycin response, DMSO as zero;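 active = versus positive control, 20 µM dose yields 30% or more activation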
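Material: IRE1-XBP1 luciferase reporter CHO line / Quantity: one thousand reporter cells per well / Buffer or medium: F12 with 10% serum / Compound: 20 µM single concentration, DMSO 1% / Times: 6 h treatment, 37 °C / Detection: Steady-Glo luciferase glow luminescence, 10 min after reagent addition / Benchmarks: tunicamycin high, DMSO low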
Mdm2-MdmX conf – confirmation of human Mdm2/MdmX interaction inhibitors | shares compounds with Mdm2-MdmX inh | Mdm2-MdmX binding, luminescent assay | inhibition, % at 8 µM | 10,000 tested, 55% active | AID 489028; in the data active = inhibition above about 40%
Full FLuc ctr – full-length luciferase inhibition in Mdm2/MdmX counter-screen; shares compounds with Mdm2-MdmX inh; SaOS-2 full-length luciferase counterscreen, luminescence; AID 504607; inhibition, % at 8 µM; 6,200 tested, 77% active;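 active = mean inhibition at 8 µM reaching about 37%, which flags the compound as non-specific, limit read from the data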;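 also: p53-null SaOS-2 cells with luciferase driven by a doxycycline-inducible promoter; compound on cells about two nights before reading with doxycycline added after day one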
Hits are given with their value; . = inactive; / = no result shown. Rows were chosen to be rich in hits. Some 4% of all compounds tested hit in one or more screens of this group.

SMILES	ABHD5 PLIN5 PPI	UPR CHOP act	Mdm2-MdmX inh	Exocytosis inh	XBP1 UPR activ	Mdm2-MdmX conf	Full FLuc ctr
Cc1cccc(-c2ccc(NC(=O)C3CCN(CC4CC4)CC3)cc2)c1	.	.	.	.	.	/	/
Cc1cc(C)nc(S/C=C/C(=O)c2ccc(F)cc2)n1	/	.	101	/	.	.	/
CCN1C(=O)c2cccc3c(NC(=O)c4ccc5c(c4)OCCO5)ccc1c23	.	.	51	.	.	.	/
CC(NC(=O)/C(C#N)=C/c1ccc([N+](=O)[O-])o1)c1ccccc1 (stereo not given)	29	.	100	67	.	.	/
CC(=O)Nc1sc(N/N=C\c2ccccc2Cl)nc1-c1cccs1	.	.	51	.	.	61	96
O=C(O)c1cc(NS(=O)(=O)c2ccc(NC3CCCCC3)c([N+](=O)[O-])c2)cc(C(=O)O)c1	.	.	.	.	.	/	/
Cc1ccc(-c2nnc(NC(=O)Cc3ccc(F)cc3)o2)c(C)c1	.	.	.	.	.	/	/
O=C(CNc1ccc2ccccc2c1)N/N=C/C=C/c1cccc([N+](=O)[O-])c1	.	.	82	.	.	.	/
NS(=O)(=O)c1ccc(N2N=C(c3ccccc3)CC2c2ccccc2Br)cc1 (stereo not given)	.	.	52.0	.	.	.	/
CS(=O)(=O)c1ccc2nc(NC(=O)Nc3cccc(Cl)c3)sc2c1	.	.	92	.	.	64	77
N#Cc1ccccc1/C=N/Nc1nc(-c2ccccc2)c2cc(Br)ccc2n1	.	.	55.0	.	.	.	/
Nc1ccc(S(=O)(=O)N2CCc3ccccc32)cc1	.	.	.	.	.	/	/
CC(=O)c1ccc(OCc2cn(CC(=O)c3ccc(O)cc3)nn2)c(C)c1	.	/	/	.	/	/	/
COc1ccc(-n2cc(-c3ccccc3)[n+]3c2CCCCC3)cc1	.	.	.	.	.	/	/
N#CC1=C(N)OC2=C(CC/C2=C\c2ccccc2Cl)C1c1ccccc1Cl (stereo not given)	.	.	66	.	.	.	/
CCC(C)N1CCN(C(=O)C2CCN(S(=O)(=O)c3c(C)noc3/C=C/c3ccco3)CC2)CC1 (stereo not given)	.	.	.	.	.	/	/
N/C(=N\c1nc2ccccc2o1)NC(=O)c1cccc(Cl)c1	.	.	50.7	.	.	.	/
CCN(CC)S(=O)(=O)c1ccc(S(=O)(=O)NCc2cccs2)cc1	.	.	.	.	.	/	/
COC(=O)c1c(C)oc2ccc(N(C(=O)c3ccncc3)S(=O)(=O)c3ccccc3)cc12	.	.	.	.	.	/	/
COc1ccccc1C1C(C(C)=O)=C(C)N=c2s/c(=C\c3cc(OC)c(OC)c(OC)c3)c(=O)n21 (stereo not given)	.	.	58	.	.	41	50
COc1cc(C=CC(=O)c2cc(OC)c(OC)c(OC)c2)cc(OC)c1OC	.	/	/	.	/	/	/
CCOC(=O)C1=C(C)Nc2ccccc2N=C1N	.	.	.	.	.	/	/
O=C(N/N=C\c1c(O)ccc2ccccc12)c1cncc(Br)c1	.	.	83.0	79.5	.	75.8	.
COc1cc(NC(=O)c2c(F)c(F)c(F)c(F)c2F)c(OC)cc1Cl	.	.	78	.	.	47	53
O=C1CC(N(CCc2ccccc2)C(=S)Nc2ccccc2)C(=O)N1c1ccc(Br)cc1 (stereo not given)	.	.	68	.	.	.	59
SMILES	ABHD5 PLIN5 PPI	UPR CHOP act	Mdm2-MdmX inh	Exocytosis inh	XBP1 UPR activ	Mdm2-MdmX conf	Full FLuc ctr
N/C(=N\NC(=O)c1sccc1OCc1ccc(Cl)cc1Cl)c1ccccn1	.	.	62	.	.	65	.
CCOc1ccc(CNC(=O)c2cc3oc4ccccc4c3n2C)cc1	.	.	85	.	.	88	.
C/C(=N\Nc1nc2ccccc2s1)c1cccs1	.	.	.	.	.	/	/
c1ccc(COc2ccccc2CNC23CC4CC(CC(C4)C2)C3)cc1	.	.	96.3	.	.	70.4	59.3
CC(C)n1cnc2c(N(C)c3ccccc3)nc(N(CCN(C)C)Cc3ccccc3)nc21	.	.	58.3	.	.	.	/
O=C(CCN1C(=O)/C(=C/c2ccccc2F)SC1=S)N[C@@H](CO)Cc1ccccc1	.	.	80.0	.	.	.	54.0
O=C(CCl)N(c1ccccc1)C1CCCCC1	.	.	93.7	.	.	99.8	52.2
CCC(=O)Nc1nnc(S(=O)(=O)N(C)Cc2ccco2)s1	.	.	.	.	.	/	/
C(=N\Nc1ncnc2sc3c(c12)CCC3)/c1cccs1	.	.	58	.	.	50	.
C=CCn1c(O)c(N=NC(=S)Nc2cccc(C)c2)c2ccccc21	.	.	61	.	.	55	.
CCOC(=O)c1c(C)n(-c2ccc(C)cc2)c2ccc(OCC(O)CNCC3CCCO3)cc12 (stereo not given)	.	.	78.0	.	.	42.4	61.8
CCN1CCN(c2ccc(S(=O)(=O)N3CCOCC3)cc2NC(=O)CCSC)CC1	.	.	.	.	.	/	/
Cc1ccc(COc2ccccc2-c2cc(C(=O)N/N=C/c3cccnc3)[nH]n2)cc1	.	.	55	.	.	59	72
O=C(N/N=C/c1c(O)ccc2ccccc12)c1ccc[n+](CCO)c1	.	.	.	.	.	/	/
Fc1ccc(C2c3[nH]c4ccccc4c3CCN2Cc2cccn2-c2ncccn2)cc1 (stereo not given)	.	.	78.2	.	.	61.5	61.5
CCOC(=O)C1(Nc2nccs2)Sc2ccccc2NC1=O (stereo not given)	.	.	57	.	.	62	58
COc1ccc(N2CCN(C(=O)C3CCN(S(=O)(=O)N4CCOCC4)CC3)CC2)cc1	.	/	/	.	/	/	/
O=C(Cn1cc(COc2ccccc2C(F)(F)F)nn1)c1ccc(O)cc1	.	/	/	.	/	/	/
COc1cc(OC)cc(C(=O)Oc2c(CN3CCOCC3)cc(Cl)c3cccnc23)c1	.	.	50	.	.	45	.
COCc1ccc(CN2CCC(C(=O)Nc3cccc(-c4cccc(Cl)c4)c3)CC2)o1	.	.	78	.	.	54	58
